# CHOP inh = blocks CHOP induction under ER stress | CHO-K1 CHOP-promoter luciferase, tunicamycin-induced, 15-18 h | inhibition, % at 10 µM | AID 2732 | 3.8% of 220,000 active;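 active = compounds that reduced the stress-induced luciferase reporter signal by more than about 70% of percent inhibition, limit read from the data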;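 also: 0% = tunicamycin plus vehicle and 100% = wells without tunicamycin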
# PKD1 kinase inh = PKD1 (human) kinase inhibition. AID 797. 0.056% of 200,000 active. PKD1 kinase fluorescence polarization assay. inhibition, % (test concentration not listed). Q15139
# Target sequence (Q15139 whole entry, looked up): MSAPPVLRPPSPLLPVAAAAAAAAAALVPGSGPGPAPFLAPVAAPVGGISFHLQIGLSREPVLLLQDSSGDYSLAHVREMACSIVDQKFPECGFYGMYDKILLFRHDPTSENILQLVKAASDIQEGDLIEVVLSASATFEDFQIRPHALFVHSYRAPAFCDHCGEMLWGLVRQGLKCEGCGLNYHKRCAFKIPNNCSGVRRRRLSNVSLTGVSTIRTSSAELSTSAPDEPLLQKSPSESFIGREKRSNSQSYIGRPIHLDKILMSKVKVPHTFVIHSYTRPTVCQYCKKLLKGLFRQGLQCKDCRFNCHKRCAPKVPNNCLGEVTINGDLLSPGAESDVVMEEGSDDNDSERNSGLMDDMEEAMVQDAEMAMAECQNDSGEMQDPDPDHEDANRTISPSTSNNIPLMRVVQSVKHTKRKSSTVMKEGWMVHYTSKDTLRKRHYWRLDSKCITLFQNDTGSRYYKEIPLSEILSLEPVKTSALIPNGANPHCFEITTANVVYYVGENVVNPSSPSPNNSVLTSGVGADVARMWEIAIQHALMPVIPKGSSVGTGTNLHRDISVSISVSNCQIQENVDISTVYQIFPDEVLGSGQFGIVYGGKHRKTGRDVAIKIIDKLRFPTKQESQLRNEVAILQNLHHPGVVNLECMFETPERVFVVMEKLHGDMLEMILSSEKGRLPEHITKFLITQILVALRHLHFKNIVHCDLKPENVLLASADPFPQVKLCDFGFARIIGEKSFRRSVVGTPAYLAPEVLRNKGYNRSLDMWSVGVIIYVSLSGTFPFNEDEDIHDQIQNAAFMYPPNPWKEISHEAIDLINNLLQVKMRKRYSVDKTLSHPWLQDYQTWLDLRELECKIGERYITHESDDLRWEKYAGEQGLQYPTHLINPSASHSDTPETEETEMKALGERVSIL
# Arbovirus inh = antivirals against arbovirus infection. arbovirus infection cell-based antiviral screen. inhibition, % at 10 µM. 0.37% of 200,000 active. AID 1251; in the data active = inhibition above about 30%
# Wee1 degr inh = inhibitors of human Wee1 degradation | HeLa Luc-Wee1K328M stability, luciferase luminescence; 100% = proteasome inhibitor MG132 effect | 1.2% of 220,000 active | reporter increase, % at 5 µM | AID 1321 | P30291;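 active = activation above the mean of all tested compounds plus 3 SD, set per screening run, cut at about 8.8% in these data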;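 also: cells exposed to compound for 20 h before luminescence read; 0% = DMSO alone and 100% = MG132 at 30 µM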
# Rad51 HR inh = Rad51 (human) homologous recombination inhibition | Q06609 | hRad51 DNA strand exchange, fluorescence dequenching | inhibition, % at 10 µM | 0.085% of 200,000 active | AID 1385;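 active = inhibition above 40% at the single screening dose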;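 also: 0% = DMSO control wells and 100% = blanks with heterologous ssDNA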
#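 Test system: preformed human Rad51 ssDNA filaments. Compound dosing: single dose, 10 µM final compound. Incubation: filaments 15 min 37 °C, then compound 30 min. Technique: FRET fluorescence dequenching, excitation 485 nm, emission 520 nm. Read-out basis: percent inhibition from fluorescence, normalised to plate control and blank means. Benchmarks: plate controls and plate blanks.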
# Lmaj promast = Leishmania major promastigote growth inhibition | 9% of 200,000 active | AID 1063 | inhibition, % at 10 µM | Leishmania major promastigotes, resazurin fluorescence viability;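 also: promastigotes grown with compound for 44 hours at 28 °C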
# CHOP confirm = confirmation of CHOP induction inhibitors | CHO-CHOP promoter luciferase reporter, tunicamycin-induced, luminescence | shares compounds with CHOP inh | AID 504437 | inhibition, % at 10 µM | 45% of 2,100 active;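 active = mean of three repeat readings of reporter signal inhibition above a set limit, cut at about 70% in these data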;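 also: 0% = tunicamycin plus vehicle and 100% = wells lacking tunicamycin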
# Numbers without * were called inactive; / = no result given. Hits are enriched below; roughly 12% of the tested compounds scored in any of these assays. Rule as the data show it, unless noted: active = inhibition above about 50%; inactive = the rest.
SMILES,CHOP inh,PKD1 kinase inh,Arbovirus inh,Wee1 degr inh,Rad51 HR inh,Lmaj promast,CHOP confirm
COCCCNC(=O)c1cccn2c(=O)c3cc4ccccc4cc3nc12,98*,19,-23,0,6,90*,58
COC(=O)c1cc(NC(=S)Nc2cc(Cl)cc(Cl)c2)cc(C(=O)OC)c1,101*,10,-1,1,/,7,99*
CC(C)Oc1cc(NC(=O)CS(=O)CC(=O)Nc2cccc(C(F)(F)F)c2)c(Cl)cc1Cl (stereo unspecified),107*,-15,-39,1,-6,0,120*
O=[N+]([O-])c1ccc2[nH]c(O)c(N=NC3CCS(=O)(=O)C3)c2c1 (stereo unspecified),15,/,/,-2,-2,/,/
Cc1ccc(C(=O)CCC(=O)Nc2cccc(C(F)(F)F)c2)cc1,102*,10,3,-2,1,-6,41
Cc1cc(C)nc(SCC(CSc2nc(C)cc(C)n2)C(=O)O)n1,-3,-5,1,3,-12,-1,/
CCOC(=O)C(=CNc1cc(C)nn1-c1ccc(Cl)cc1)C(=O)OCC,104*,1,7,0,5,5,14
CC(C)OC(=O)c1c(NC(=O)c2cccs2)sc2c1CCCC2,35,-2,6,2,/,-6,/
CCOc1ccc(Br)cc1S(=O)(=O)Nc1cccc(S(=O)(=O)N(C)C)c1,26,-3,15,-3,1,22,/
O=C(Nc1nccs1)c1cc2c(s1)CCCCC2,98*,-8,23,-3,-4,26,78*
Cc1ccc(NC(=O)CCl)cc1S(=O)(=O)N1CCCCCC1,108*,3,-33,-3,3,91*,134*
Clc1ccc(-c2n[nH]c3c2CCC3)cc1Cl,98*,12,-26,1,-6,6,63
Fc1ccc(NC(=S)Nc2cc(Cl)ccc2Cl)cc1,19,-2,1,3,-7,6,/
Cc1nn(Cc2c(Cl)cccc2Cl)c(C)c1NC(=O)c1sc2ccccc2c1Cl,27,-10,-3,-1,-8,19,/
C=CCc1cccc(/C=N/NC(=O)CCC(=O)Nc2ccc(F)cc2)c1O,102*,-4,-35,-1,7,35,29
COc1ccc(CN(Cc2cc3ccc(C)cc3[nH]c2=O)Cc2nnnn2C2CCCC2)cc1,45,/,-24,/,2,/,/
CN(C)C(=O)CSc1nnc([C@H](Cc2ccccc2)NC(=O)OC(C)(C)C)o1,-4,/,/,4,/,/,/
CN(CCC1CCCCO1)C(=O)CCc1nnc(C2CCCCC2)o1 (stereo unspecified),3,-2,9,1,1,13,/
CC(/C=N/n1c(COc2ccccc2)n[nH]c1=S)=C\c1ccccc1,111*,-2,4,2,0,-7,-8
CCOc1cc(S(=O)(=O)Nc2cc(C)cc(C)c2)ccc1Cl,106*,-2,-33,5,-8,96*,117*
CCCn1c(SCc2nc3sc(C)c(C)c3c(=O)[nH]2)nc2ccccc2c1=O,106*,-17,-16,2,-4,15,24
Cc1ccc2[nH]cc(C(=O)CN3CCN(C)CC3)c2c1,2,-13,-1,0,6,6,/
CCN=C1NN=C(c2cc(C)n(Cc3ccco3)c2C)CS1,97*,-9,3,-5,-22,3,98*
COc1ccc(S(=O)(=O)Nc2ccccn2)c(C)c1C,2,-3,18,-3,6,-4,/
COc1ccccc1CNC(=O)c1c(N)n(CCCN2CCOCC2)c2nc3ccccc3nc12,96*,-5,-43,-1,/,51*,40
CC1=C(C(=O)Nc2ccc(C)cc2C)C(c2ccc(Cl)cc2)n2nc(C(=O)OC(C)C)nc2N1 (stereo unspecified),105*,0,-33,0,0,-3,18
Cc1[nH]c2ccccc2c1C(=O)/C=C/c1ccccc1,16,-9,-13,4,2,26,/
CCOc1ccccc1C(=O)N1CCN(c2cccc(Cl)c2)CC1,/,-2,-18,-1,-2,6,/
CC(=O)OCC1O[C@@H](O[C@@H]2C[C@H]3C(C)(C)[C@H](OC(C)=O)CC[C@]3(C)[C@H]3CC[C@]45C[C@]4(CC[C@H]5[C@@H](C)C[C@@H](O)[C@H](O)C(C)(C)O)[C@@]32C)[C@H](O)[C@@H](O)[C@@H]1O (stereo partly specified),106*,-10,-37,0,9,11,120*
